Where “and” joins values, the source holds several entries; their conditions need not be identical. Equal values may be shown once.
Assays:
Assay type in all cases: in vivo
female Swiss albino mice [1] = experiment: Tail Suspension Test; conditions: percentage decrease in duration of immobility compared to disease control
Outline: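 Female Swiss albino mice (20–23 g) received standard or test compound 30 min before testing. Each mouse was hung by the tail from a hook in a three-sided chamber, 50 cm above the surface. Total immobility was recorded over a 10-min session and reported as mean ± SEM.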

female Swiss albino mice [2] = experiment: Acute oral toxicity study; conditions: individual mice; for Body weight Day 0: pre-administration fasting weight
Outline: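 Female Swiss albino mice (20–23 g) kept at 22 ± 3 °C, 50–65% humidity, 12 h light/dark. OECD 423 stepwise design, three mice per step: 300 mg/kg, then 2000 mg/kg. Test compound was given in distilled water by oral intubation needle. Feed was withheld 3–4 h before and 2 h after dosing. Fasting weight was taken pre-dose, then on days 7 and 14.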

female Swiss albino mice [3] = experiment: Forced Swim Test; conditions: percentage decrease in duration of immobility compared to disease control
Outline: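 Female Swiss albino mice (20–23 g) were dosed 30 min before testing: saline 10 mL/kg (control), fluoxetine 10 mg/kg (standard), or test compound 100 mg/kg. Two 10-min swim sessions ran 24 h apart (pre-test, then test). Water was at 23 ± 1 °C, deep enough that hind legs could not touch bottom, and changed after each trial. Immobility duration reported as mean ± SEM.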

Compound | DID (%) Tail suspension test (female Swiss albino mice [1]) [%] | Body weight Day 7 (female Swiss albino mice [2]; Step I 300 mg kg^−1 oral) | Body weight Day 14 (female Swiss albino mice [2]; Step I 300 mg kg^−1 oral) | Body weight Day 0 (female Swiss albino mice [2]; Step I 300 mg kg^−1 oral) | Body weight Day 7 (female Swiss albino mice [2]; Step II 2000 mg kg^−1 oral) | Body weight Day 14 (female Swiss albino mice [2]; Step II 2000 mg kg^−1 oral) | Body weight Day 0 (female Swiss albino mice [2]; Step II 2000 mg kg^−1 oral) | DID (%) Forced swim test (female Swiss albino mice [3]) [%]
Cc1nn(-c2ccccc2)c(N2CCCCC2)c1/C=C/C(=O)c1ccc(-n2c3ccccc3c3ccccc32)cc1 [13a, (E)-1-(4-(9H-Carbazol-9-yl)phenyl)-3-(3-methyl-1-phenyl-5-(piperidin-1-yl)-1H-pyrazol-4-yl)prop-2-en-1-one] | 5.74 | 28 g and 26.5 g and 29 g | 32 g and 33 g and 34.5 g | 22.5 g and 21.5 g and 25 g | 29.5 g and 29 g and 30 g | 33 g and 32.5 g and 35 g | 24 g and 23.5 g | 24.92
Cc1nn(-c2ccccc2)c(N2CCOCC2)c1/C=C/C(=O)c1ccc(-n2c3ccccc3c3ccccc32)cc1 [13b, (E)-1-(4-(9H-Carbazol-9-yl)phenyl)-3-(3-methyl-5-morpholino-1-phenyl-1H-pyrazol-4-yl)prop-2-en-1-one] | 11.30 | 26.5 g and 29 g and 29.5 g | 32.5 g and 36 g and 34.5 g | 23.5 g and 24 g | 27.5 g and 30.5 g and 27 g | 32 g and 34.5 g | 23 g and 24.5 g and 21.5 g | 23.47
Cc1nn(-c2ccccc2)c(-n2nnc3ccccc32)c1/C=C/C(=O)c1ccc(-n2c3ccccc3c3ccccc32)cc1 [13c, (E)-3-(5-(1H-Benzo[d][1,2,3]triazol-1-yl)-3-methyl-1-phenyl-1H-pyrazol-4-yl)-1-(4-(9H-carbazol-9-yl)phenyl)prop-2-en-1-one] | 34.67 | 26.5 g | 31 g and 30 g | 22.5 g and 23.5 g and 21.5 g | 28 g and 28.5 g and 29.5 g | 33.5 g and 34.5 g | 22 g and 23.5 g | 35.63
COc1c(/C=C/C(=O)c2ccc(-n3c4ccccc4c4ccccc43)cc2)c(C)nn1-c1ccccc1 [13d, (E)-1-(4-(9H-Carbazol-9-yl)phenyl)-3-(5-methoxy-3-methyl-1-phenyl-1H-pyrazol-4-yl)prop-2-en-1-one] | 8.55 |  |  |  |  |  |  | 
Cc1nn(-c2ccccc2)c(N2CCCCC2)c1/C=C/C(=O)c1ccc(-n2ccc3ccccc32)cc1 [14a, (E)-1-(4-(1H-Indol-1-yl)phenyl)-3-(3-methyl-1-phenyl-5-(piperidin-1-yl)-1H-pyrazol-4-yl)prop-2-en-1-one] | 2.58 |  |  |  |  |  |  | 16.61
Cc1nn(-c2ccccc2)c(N2CCOCC2)c1/C=C/C(=O)c1ccc(-n2ccc3ccccc32)cc1 [14b, (E)-1-(4-(1H-Indol-1-yl)phenyl)-3-(3-methyl-5-morpholino-1-phenyl-1H-pyrazol-4-yl)prop-2-en-1-one] | 1.92 |  |  |  |  |  |  | 2.22
Cc1nn(-c2ccccc2)c(-n2nnc3ccccc32)c1/C=C/C(=O)c1ccc(-n2ccc3ccccc32)cc1 [14c, (E)-3-(5-(1H-Benzo[d][1,2,3]triazol-1-yl)-3-methyl-1-phenyl-1H-pyrazol-4-yl)-1-(4-(1H-indol-1-yl)phenyl)prop-2-en-1-one] | 9.60 |  |  |  |  |  |  | 17.90
COc1c(/C=C/C(=O)c2ccc(-n3ccc4ccccc43)cc2)c(C)nn1-c1ccccc1 [14d, (E)-1-(4-(1H-Indol-1-yl)phenyl)-3-(5-methoxy-3-methyl-1-phenyl-1H-pyrazol-4-yl)prop-2-en-1-one] | 5.57 |  |  |  |  |  |  | 13.62
Cc1nn(-c2ccccc2)c(N2CCCCC2)c1/C=C/C(=O)c1ccc(-n2cccc2)cc1 [15a, (E)-1-(4-(1H-Pyrrol-1-yl)phenyl)-3-(3-methyl-1-phenyl-5-(piperidin-1-yl)-1H-pyrazol-4-yl)prop-2-en-1-one] | 4.50 |  |  |  |  |  |  | 6.55
Cc1nn(-c2ccccc2)c(N2CCOCC2)c1/C=C/C(=O)c1ccc(-n2cccc2)cc1 [15b, (E)-1-(4-(1H-Pyrrol-1-yl)phenyl)-3-(3-methyl-5-morpholino-1-phenyl-1H-pyrazol-4-yl)prop-2-en-1-one] | 5.74 |  |  |  |  |  |  | 11.56
Cc1nn(-c2ccccc2)c(-n2nnc3ccccc32)c1/C=C/C(=O)c1ccc(-n2cccc2)cc1 [15c, (E)-3-(5-(1H-Benzo[d][1,2,3]triazol-1-yl)-3-methyl-1-phenyl-1H-pyrazol-4-yl)-1-(4-(1H-pyrrol-1-yl)phenyl)prop-2-en-1-one] | 14.60 |  |  |  |  |  |  | 22.99
COc1c(/C=C/C(=O)c2ccc(-n3cccc3)cc2)c(C)nn1-c1ccccc1 [15d, (E)-1-(4-(1H-Pyrrol-1-yl)phenyl)-3-(5-methoxy-3-methyl-1-phenyl-1H-pyrazol-4-yl)prop-2-en-1-one] | 16.24 |  |  |  |  |  |  | 22.53
CNCCC(Oc1ccc(C(F)(F)F)cc1)c1ccccc1 (stereo not shown) [Fluoxetine, reference compound] | 59.67 |  |  |  |  |  |  | 56.17
